Experimental data published in ChEMBL document CHEMBL4350976, “Sequence modification of heptapeptide selected by phage display as homing device for HT-29 colon cancer cells to improve the anti-tumour activity of drug delivery systems” (Eur J Med Chem, 2019).
Where a SMILES comes first, the peptide text is derived from it. The star is where a group is joined. X1 = COc1cccc2c1C(=O)c1c(O)c3c(c(O)c1C2=O)C[C@@](O)(/C(C)=N/OCC(=O)*)C[C@@H]3O[C@H]1C[C@H](N)[C@H](O)[C@H](C)O1

What was measured:
MDA-MB-231 = assay: Potency index, ratio of compound IC50 to Daunomycin IC50 for human MDA-MB-231 cells preincubated for 24 hrs under serum free condition followed by compound washout and further incubation for 48 hrs in presence of serum by MTT assay; assay type: functional
HT-29 = assay: Antitumor activity against human HT-29 cells xenografted in SCID mouse assessed as decrease in number of Ki-67 positive cells measured as proliferation index at 38.3 mg/kg, ip administered thrice in first week (on days 13, 16, 20, 23 and 27) and twice in second week starting from 13 days post inoculation measured at day 30 post inoculation by KI-67-staining based light microscopic analysis (reference value: 100%); assay type: functional; design: scale not given: the % may be the effect or the level left
In short: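 Tumours from the SCID HT-29 orthotopic study were formalin-fixed and paraffin-embedded, cut at 2 µm, and given citrate pH 6 retrieval at 98 °C for 40 min. They were stained with anti-human Ki-67 (1:40, 1 h RT), then a biotinylated link, HRP polymer and AEC. Ki-67+ cells were counted in 5 fields per tumour at 40× magnification. The proliferation index is the % positive cells.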

[1] = Potency index, ratio of compound IC50 to Daunomycin IC50 for human M24 cells preincubated for 24 hrs under serum free condition followed by compound washout and further incubation for 48 hrs in presence of serum by MTT assay; assay type: functional
[2] = Drug uptake in mitochondria of human HT-29 cells assessed as increase in fluorescence at 50 uM after 30 mins by MitoTracker deep red staining based confocal microscopic analysis; assay type: ADME; conditions: ht-29, 0.5 h
In short: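 HT-29 cells were exposed to 50 µM conjugate for 30 min before imaging. Lysosomes were stained with LysoTracker Deep Red and mitochondria with MitoTracker Deep Red. Confocal imaging detected Dau at 550–600 nm.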

[3] = Cytostatic activity against human M24 cells preincubated for 24 hrs under serum free condition followed by compound washout and further incubation for 48 hrs in presence of serum by MTT assay; assay type: functional, cell-based
In short: (§1)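 Cells were grown at 37 °C in 5% CO2 in medium with 10% heat-inactivated FBS (20% for OVCAR-3) plus penicillin/streptomycin. The medium was RPMI-1640 for most lines, DMEM for U-87 MG and MRC-5, and IMDM for PE/CA-PJ lines. Seeding was 3×10^3–10×10^3 cells per well. Cells had 24 h compound exposure, a wash, and 48 h further culture. Read-out was MTT, normalized to untreated cells and fitted by nonlinear regression for IC50.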

[4] = Cytostatic activity against human WM983B cells preincubated for 24 hrs under serum free condition followed by compound washout and further incubation for 48 hrs in presence of serum by MTT assay; assay type: functional, cell-based; in short: as §1
[5] = Potency index, ratio of compound IC50 to Daunomycin IC50 for human PE/CA-PJ15 cells preincubated for 24 hrs under serum free condition followed by compound washout and further incubation for 48 hrs in presence of serum by MTT assay; assay type: functional
4T1 = assay: Cytostatic activity against mouse 4T1 cells preincubated for 24 hrs under serum free condition followed by compound washout and further incubation for 48 hrs in presence of serum by MTT assay; assay type: functional, cell-based; in short: as §1
PC-3 = assay: Potency index, ratio of compound IC50 to Daunomycin IC50 for human PC3 cells preincubated for 24 hrs under serum free condition followed by compound washout and further incubation for 48 hrs in presence of serum by MTT assay; assay type: functional

## COc1cccc2c1C(=O)c1c(O)c3c(c(O)c1C2=O)C[C@@](O)(/C(C)=N/OCC(=O)N[C@@H](CC(C)C)C(=O)N[C@@H](CCCNC(=N)N)C(=O)N[C@@H](CCCNC(=N)N)C(=O)N[C@@H](Cc1ccc(O)cc1)C(=O)N[C@H](C(=O)N[C@@H](Cc1cnc[nH]1)C(=O)N[C@@H](CC(C)C)C(=O)N[C@@H](Cc1ccccc1)C(=O)N[C@@H](Cc1ccc(O)cc1)C(=O)N[C@@H](C)C(=O)N[C@H](C(N)=O)[C@@H](C)O)C(C)C)C[C@@H]3O[C@H]1C[C@H](N)[C@H](O)[C@H](C)O1 (X1-LRRYVHLFYAT-NH2)
MDA-MB-231
  Ratio IC50: 86.6
HT-29
  Activity: 58%
[1]
  Ratio IC50: 61.7
[2]
  Drug uptake: Not Active
[3]
  IC50: 5.8 µM
[4]
  IC50: 5.1 µM
[5]
  Ratio IC50: 277.3
4T1
  IC50: 11.6 µM
PC-3
  Ratio IC50: 226.7
